Assay results of several laboratories.
Compare with care: the assays were run in different laboratories.
Target: BDNF/NT-3 growth factors receptor (NTRK2, Homo sapiens, UniProt Q16620)

SMILES	effect on	mode	technique	concentration	endpoint	value
CC1=C(C#N)[C@@H](c2ccc3[nH]nc(C)c3c2)C(C#N)=C(c2ccc(Cl)cc2)N1	cell-free assay		competition with immobilised ligand	1 µM	remaining binding	85.2%
COc1cc2c(N3CCN(C(=O)Nc4ccc(OC(C)C)cc4)CC3)ncnc2cc1OCCCN1CCCCC1	cell-free assay			0.5 µM	remaining signal	81.7%
O=C(Nc1ccc(Br)cc1)Nc1cccc(C(=O)Nc2ccc3[nH]ncc3c2)c1	enzyme activity	inhibitor	FRET	1 µM	inhibition	15.7%
CS(=O)(=O)NCC[C@H](NC(=O)c1cncc2c1cnn2-c1ccc(F)cc1)c1ccnc(S(C)(=O)=O)c1	cell-free assay		competition with immobilised ligand	1 µM	remaining binding	100%
CCN(CC)c1ccc(C2=NNC(=O)CC2C)cc1[N+](=O)[O-] (centres unmarked)	enzyme activity	inhibitor		10 µM	remaining activity	87%
Cc1cc(C)c(-n2ccn3nc(-c4cccnc4)cc23)cc1NC(=O)c1cc(C#N)cc(S(F)(F)(F)(F)F)c1	cell-free assay		competition with immobilised ligand	0.1 µM	remaining binding	54.8%
O=C(Nc1ccc2[nH]ncc2c1)c1cccc(NC(=S)Nc2ccc(F)cc2F)c1	enzyme activity	inhibitor	FRET	1 µM	inhibition	9.64%
Cc1cnc(NC2CCOCC2)nc1-n1cnc(C(=O)NC(CN)c2cc(F)cc(Cl)c2)c1 (centres unmarked)	enzyme activity	inhibitor	radiometric	1 µM	remaining activity	110%
O=C(Nc1ccc2[nH]ncc2c1)c1cccc(NC(=O)c2cc(C(F)(F)F)ccc2F)c1	enzyme activity	inhibitor	FRET	1 µM	inhibition	13.5%
O=C(Nc1cnn(-c2csc(C(=O)NC3COC3)c2)c1)Nc1c(F)cccc1Cl	enzyme activity	inhibitor		5 µM	remaining activity	91.5%
CC(C)(C)c1nc(-c2cccc(NS(=O)(=O)c3c(F)cccc3F)c2F)c(-c2ccnc(N)n2)s1	enzyme activity	inhibitor	radiometric	1 µM	remaining activity	100%
Cc1ccc(C(=O)Nc2ccc(CN3CCN(C)CC3)c(C(F)(F)F)c2)cc1C#Cc1cnc2cccnn12	cell-free assay			23.5 nM	remaining signal	2.3%
O=C(Nc1ccc(C(F)(F)F)cc1)Nc1cccc(C(=O)Nc2ccc3[nH]nc(-c4ccccc4)c3c2)c1	enzyme activity	inhibitor	FRET	1 µM	inhibition	14.7%
C[C@@H]1CN(c2cc(-c3n[nH]c4ccc(OC5(C)CC5)cc34)ncn2)C[C@H](C)O1	cell-free assay		competition with immobilised ligand	0.1 µM	remaining binding	67%
O=C(Nc1cccc(C(=O)Nc2ccc3[nH]ncc3c2)c1)Nc1ccccc1C(F)(F)F	enzyme activity	inhibitor	FRET	1 µM	inhibition	25.7%
CNC(=O)c1cc(Oc2ccc(NC(=O)Nc3ccc(Cl)c(C(F)(F)F)c3)cc2)ccn1	cell-free assay			10 µM	inhibition	99%
COc1cc(Cl)c(C(=O)N[C@@H](CN[C@H]2CC[C@@H](N)CC2)Cc2ccc(C#N)cc2)cc1-c1ccc(CN[C@H](C)c2ccc(C)cc2)o1	enzyme activity	inhibitor		1 µM	remaining activity	64%
CNC(=O)Nc1ccc2c(c1)[C@@]1(CC2)OC(=O)N(CC(=O)N(Cc2ccc(F)cc2)[C@@H](C)C(F)(F)F)C1=O	cell-free assay		competition with immobilised ligand	1 µM	remaining binding	89%
O=C(Nc1ccc2[nH]ncc2c1)c1cccc(NC(=S)Nc2ccc(C(F)(F)F)cc2)c1	enzyme activity	inhibitor	FRET	1 µM	inhibition	19.6%
CCN(CC)CCNC(=O)c1c(C)[nH]c(/C=C2\C(=O)Nc3ccc(F)cc32)c1C	cell-free assay			10 µM	inhibition	100%
CN1CCN(CC(=O)Nc2cccc(C(=O)Nc3ccc4[nH]ncc4c3)c2)CC1	enzyme activity	inhibitor	FRET	1 µM	inhibition	13.3%
N#CCCc1ccc2c(c1)-c1[nH]c3ccc([N+](=O)[O-])cc3c1CC(=O)N2	cell-free assay			0.5 µM	remaining signal	86.4%
CC(C)(O)[C@H]1CC[C@H](Nc2ccc3ncc(-c4cccc(C(F)(F)F)c4)n3n2)CC1	enzyme activity	inhibitor		1 µM	remaining activity	7.07%
CCC(=O)N[C@@H]1CC[C@H](C(=O)N(C)c2ccc(-c3nc4ccccc4o3)cc2)C1	cell-free assay		competition with immobilised ligand	1 µM	remaining binding	100%
O=C(Nc1ccc(I)cc1)Nc1cccc(C(=O)Nc2ccc3[nH]ncc3c2)c1	enzyme activity	inhibitor	FRET	1 µM	inhibition	15.9%
C[C@H](c1ccc(F)cc1)N(Cc1cccc(C(=O)O)c1)C(=O)c1cnc2ccccc2c1	cell-free assay		competition with immobilised ligand	1 µM	remaining binding	100%
O=C1NC(=O)c2cc(Nc3ccc(F)cc3)c(Nc3ccc(F)cc3)cc21	cell-free assay			0.5 µM	remaining signal	91.9%
Cc1nccc(COC(=O)N2C[C@@H]3[C@@H](CNC(=O)c4ccc5[nH]nnc5c4)[C@@H]3C2)n1	cell-free assay		competition with immobilised ligand	1 µM	remaining binding	100%
Nc1ncnc2occ(-c3ccc(NC(=O)Nc4cc(C(F)(F)F)ccc4F)cc3)c12	cell-free assay			20 µM	remaining signal	1.4%
